C2C12 statin – suppression of simvastatin myotoxicity | C2C12 myotubes + simvastatin, ATP luminescence, 48 h; scaled: DMSO 0, geranylgeraniol control 100 | rescue of ATP level, % at 7.49 µM | hit rate 0.78% among 330,000;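 active = mean ATP rescue above about 67%, or every replicate alone reaching that limit, limit read from the data, passing the limit was not always enough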;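 note: myotubes were challenged with 10 µM simvastatin during compound exposure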
SUMO Mot1 rescue – inhibitors of SUMOylation pathway: yeast Mot1-301 growth rescue; S. cerevisiae Mot1-301 growth rescue, ATP luminescence, 38.5C; percent above DMSO median, 100 means doubled; growth rescue, % at 18.8 µM; hit rate 1% among 320,000; AID 2716;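 active = every valid replicate shows activation above 250% relative to neutral control wells; inactive = the rest, any valid replicate at or below 250%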;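 note: OY570 slx delta 5 strain wells were the positive control but not used for scaling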
Cneo AK release – causes C. neoformans cell lysis; adenylate kinase release luminescence, 4 h; normalised: neutral wells 0, clomiphene wells 100; lysis activity, % at 15 µM; hit rate 0.2% among 360,000; AID 651654;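 active = mean lysis activity across replicates of at least 80%, whatever share of replicates individually reach that level; inactive = mean lysis activity below 80%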
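Signal: Adenylate kinase release luminescence | Assay system: Log-phase Cryptococcus neoformans yeast cells | Input: Cells at 5 × 10^6 per mL | Buffer or medium: Fresh YPD growth medium | Compound: Single dose | Schedule: Static 4 h at 37 °C with compound, 1 h detection | Controls: Clomiphene | Read-out: Luminescence rise reflecting yeast cell lysis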
Yeast Mot1 SUMO – inhibits SUMO pathway, affecting Mot1-301 yeast growth | shares compounds with SUMO Mot1 rescue | S. cerevisiae Mot1-301 galactose growth, ATP luminescence, 24 h; -100 = growth of slx-deleted rescue strain | growth activity, percent, % at 42 µM | 2,300 tested, under 10 active | AID 493004;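 active = Signal drops as the depositor expects, and the fitted half-maximal dose is no more than ten times the top valid tested dose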;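 note: more negative values mean stronger growth rescue toward the control strain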
The depositor's hits bear a star; i = inactive; nt = not tested or not shown; + = active, no number. Sampled rows, rich in hits. Any-hit rate of the full collection: about 1.5%.

SMILES	C2C12 statin	SUMO Mot1 rescue	Cneo AK release	Yeast Mot1 SUMO
Cc1ccc(NC2c3ncccc3C(=O)N2C2CCCCC2)cc1C (configuration not stated)	-11	395*	4	-1
CO[C@@H]1CN(C)C(=O)c2ccc(NS(C)(=O)=O)cc2OC[C@@H](C)N(C(=O)c2ccc3c(c2)OCO3)C[C@@H]1C	3	nt	-2	nt
O=C(Nc1ccccc1F)N1C[C@@H]2[C@H](c3ccccc31)[C@@H](CO)N2C(=O)c1ccccc1F	-12	nt	-6	nt
CCOc1ccc(OCC)c(NC(=O)C2COc3ccccc3O2)c1 (configuration not stated)	-2	824*	-1	0
C[C@@H]1CN([C@@H](C)CO)C(=O)c2cccc(NS(C)(=O)=O)c2O[C@@H]1CN(C)Cc1ccc(Oc2ccccc2)cc1	10	nt	2	nt
O=C(COc1ccccc1)Nc1cccc(-c2nnc(-c3ccccc3)o2)c1	nt	+	-1	1
COc1cccc(NC(=O)CNC(=O)c2ccc(C)cc2)c1	6	499*	0	0
CCOc1ccc(N2Nc3n[nH]c(N)c3N2)cc1	3	-37	-2	nt
CCOc1ccccc1OCC(=O)Nc1cccc(S(=O)(=O)NC2=NCCCCC2)c1	-15	-15	0	nt
CN(C)CC(=O)Nc1ccc2c(c1)[C@@H]1C[C@@H](CC(=O)NCc3cccnc3)O[C@@H](CO)[C@@H]1O2	-2	nt	-6	nt
CCOc1ccc(CCN2CN(C3CCCCC3)CNC2=S)cc1OCC	nt	431*	nt	1
COc1cc2cc(C)c3nnc(SCC(=O)Nc4cc(C)on4)n3c2cc1OC	nt	421*	nt	1
CCOc1ccc2nc(N3CCCC(C(=O)NC4CCCC4)C3)sc2c1 (configuration not stated)	-37	-3	-1	nt
O=C(OC1CCN(c2ncc(C(F)(F)F)cc2Cl)CC1)c1ccc(Cl)cc1	5	-9	2	nt
CCOC(=O)c1[nH]c2ccc(F)cc2c1NC(=O)CCN1CCOCC1	nt	383*	nt	0
Cc1ccc(CNC(=O)CCNS(=O)(=O)c2cccs2)cc1	nt	+	-1	1
CNC(=S)NNC(=O)c1sccc1OCc1ccc(Cl)cc1Cl	6	nt	5	nt
CCn1c(=O)n(CC)c2cc(NC(=O)c3ccccc3Cl)ccc21	9	406*	-1	2
COCC(=O)N1C[C@@H](C)[C@H](OC)CN(C)C(=O)c2ccc(NS(C)(=O)=O)cc2OC[C@H]1C	-1	nt	-2	nt
COc1ccccc1S(=O)(=O)N[C@@H]1CC[C@H](CCNC(=O)C2CCCCC2)O[C@H]1CO	6	nt	2	nt
C/C(CC1(O)C(=O)Nc2ccccc21)=N\O (configuration not stated)	-1	519*	6	0
O=C(CC(c1ccccc1)c1ccccc1O)NCCN1CCOCC1 (configuration not stated)	nt	428*	nt	1
O=C(CCNC(=O)c1ccc(Cl)cc1)NCC(c1ccco1)N1CCCCC1 (configuration not stated)	-4	-19	6	nt
N#CCC(=O)N/N=C/c1ccc(OCc2ccccc2)cc1	-6	6	nt	nt
COc1ccc(NC(=O)N(C)C[C@H]2OCCCC[C@H](C)Oc3ccc(NC(=O)NC(C)C)cc3C(=O)N([C@@H](C)CO)C[C@H]2C)cc1	nt	nt	1	nt
SMILES	C2C12 statin	SUMO Mot1 rescue	Cneo AK release	Yeast Mot1 SUMO
O=C(NCC[C@H]1CC[C@H](NC(=O)C2CCOCC2)[C@@H](CO)O1)c1ccc(F)cc1	3	nt	-3	nt
C[C@@H]1CCCCO[C@H](CN(C)C(=O)NC2CCCCC2)[C@H](C)CN([C@H](C)CO)C(=O)c2cc(NS(C)(=O)=O)ccc2O1	35	nt	5	nt
COc1ccc(-c2noc(-c3ccccc3C(=O)Nc3cccnc3)n2)cc1OC	2	-11	-4	nt
Fc1ccccc1-n1cc(-c2ccccc2)[nH]c1=S	7	450*	2	0
COCCNC(=O)C[C@@H]1CC[C@H]2[C@H](COc3ccc(NC(=O)c4cnccn4)cc3C(=O)N2C)O1	-4	nt	2	nt
Cc1noc(C)c1NC(=O)N(C)C[C@H]1OCCCC[C@@H](C)Oc2ccc(NS(C)(=O)=O)cc2C(=O)N([C@H](C)CO)C[C@H]1C	nt	nt	0	nt
COCCNC(=O)C[C@@H]1CC[C@H]2[C@H](COc3ccc(NC(=O)c4cc(C)on4)cc3C(=O)N2C)O1	-10	nt	-2	nt
CC(=O)Nc1ccc(/C(C)=N/NS(=O)(=O)c2ccc(C)cc2)cc1	-3	-3	2	nt
CC/C(=N\NC(=O)c1nnn(-c2nonc2N)c1-c1ccc2c(c1)OCO2)c1ccccc1	4	-2	-3	nt
C[C@@H]1CN([C@@H](C)CO)C(=O)c2cc(/C=C/c3ccccc3)cnc2O[C@H]1CN(C)C(=O)C1CCCCC1	40	nt	43	nt
COc1ccccc1CNC(=O)C[C@@H]1CC[C@H]2[C@@H](COC[C@@H](O)CN2C(=O)Nc2ccccc2)O1	-1	nt	0	nt
O=S(=O)(Cc1ccc(Cl)cc1)N1CCN(Cc2ccc3c(c2)OCO3)CC1	1	5	0	nt
O=C(O)CC/C(=N/Nc1ccc([N+](=O)[O-])cc1)C(=O)O	nt	208	nt	nt
O=C(NCc1ccccc1)[C@@]1(Cc2ccccc2)COC(c2ccc(OCCCO)cc2)=N1	nt	nt	-5	nt
CC(C)NC(=O)Nc1ccc2c(c1)CC(=O)N([C@H](C)CO)C[C@@H](C)[C@@H](CN(C)Cc1ccc(C(F)(F)F)cc1)O2	7	nt	-3	nt
CC(CC(=O)c1cccs1)CC(=O)c1cccs1	-6	24	-1	nt
CCCN(C)C[C@@H]1OCCCC[C@@H](C)Oc2ccc(NC(=O)CCC(F)(F)F)cc2C(=O)N([C@@H](C)CO)C[C@@H]1C	-5	nt	-6	nt
CCOC(=O)c1c(CN2CCCCC2)n(C)c2cc(Br)c(O)c(CN(C)C)c12	-12	472*	-3	0
COc1ccc(C)cc1N(CC(=O)Nc1ccc2c(c1)OCCO2)S(C)(=O)=O	nt	-17	nt	nt
C[C@@H]1CN([C@H](C)CO)S(=O)(=O)c2ccc(-c3cccnc3)cc2O[C@@H]1CN(C)C	3	nt	0	nt
NC(=O)c1ccc(NC(=O)CCC(=O)N2CCN(S(=O)(=O)c3ccc(Cl)cc3)CC2)cc1	nt	i	nt	nt
CCOC(=O)C1CCN(C(=O)c2sccc2Cl)CC1	-7	567*	2	1
O=C(C[C@H]1CC[C@H]2[C@@H](COC[C@H](O)CN2C(=O)Nc2ccccc2)O1)NCCCN1CCOCC1	-11	nt	2	nt
O=C(COc1ncnc2ccccc12)Nc1ccc(Cl)c(S(=O)(=O)N2CCOCC2)c1	nt	384*	-1	0
C[C@@H]1CN([C@@H](C)CO)C(=O)c2cc(-c3cccnc3)cnc2O[C@H]1CN(C)C(=O)C1CCOCC1	-2	nt	1	nt
Cc1cc(=O)[nH]c(SCc2nnc(-c3ccccc3)o2)n1	4	9	1	nt

High-throughput results (PubChem)
